The target in one data set is T1, Vasopressin V1b receptor (Homo sapiens, UniProt P47901).
T1 sequence (P47901 whole entry): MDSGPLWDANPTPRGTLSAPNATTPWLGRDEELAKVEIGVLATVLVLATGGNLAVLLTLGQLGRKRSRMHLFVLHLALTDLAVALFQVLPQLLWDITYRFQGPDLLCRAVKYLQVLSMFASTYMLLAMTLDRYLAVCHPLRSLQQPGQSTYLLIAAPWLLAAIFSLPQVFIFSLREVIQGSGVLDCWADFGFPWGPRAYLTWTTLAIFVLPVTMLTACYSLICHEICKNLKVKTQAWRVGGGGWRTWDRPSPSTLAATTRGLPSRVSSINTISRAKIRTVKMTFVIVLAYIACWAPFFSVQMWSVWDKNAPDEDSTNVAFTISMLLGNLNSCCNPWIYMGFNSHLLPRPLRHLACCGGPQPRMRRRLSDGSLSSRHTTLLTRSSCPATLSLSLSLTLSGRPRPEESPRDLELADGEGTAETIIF
The data set is described as follows: Displacement of [3H]AVP from human vasopressin V1b receptor expressed in CHO cells by scintillation counting. Type of data set: cell-based.

For another data set, the target named is Vasopressin V1a receptor (Homo sapiens, UniProt P37288). The data set is described as follows: Displacement of [3H]AVP from human vasopressin V1a receptor expressed in CHO cells by scintillation counting. Type of data set: cell-based. Summed up:
(§1)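 Ki from radioligand displacement at the human receptor, run per a previously published protocol; each value is the mean of at least two experiments.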
A general note: Loss of bound radioactivity is the signal in a displacement assay; it reports binding, not function.

The target of the next data set is Vasopressin V2 receptor (Homo sapiens, UniProt P30518). The data set is described as follows: Displacement of [3H]AVP from human vasopressin V2 receptor expressed in CHO cells by scintillation counting. Type of data set: cell-based. The procedure, abridged: as §1
Sequence of Vasopressin V2 receptor (P30518 whole entry): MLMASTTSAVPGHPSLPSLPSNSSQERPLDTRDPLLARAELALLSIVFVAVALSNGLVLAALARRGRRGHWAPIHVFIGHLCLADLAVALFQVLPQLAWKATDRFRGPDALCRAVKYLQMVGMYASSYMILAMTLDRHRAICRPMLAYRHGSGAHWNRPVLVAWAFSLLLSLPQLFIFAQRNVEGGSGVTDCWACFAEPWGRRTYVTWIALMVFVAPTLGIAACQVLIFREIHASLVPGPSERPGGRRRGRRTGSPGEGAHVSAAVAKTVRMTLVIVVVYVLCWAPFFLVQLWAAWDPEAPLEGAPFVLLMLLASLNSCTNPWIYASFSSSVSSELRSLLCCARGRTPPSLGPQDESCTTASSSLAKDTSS
The target in a further data set is T2, Oxytocin receptor (Homo sapiens, UniProt P30559).
T2 sequence (P30559 whole entry): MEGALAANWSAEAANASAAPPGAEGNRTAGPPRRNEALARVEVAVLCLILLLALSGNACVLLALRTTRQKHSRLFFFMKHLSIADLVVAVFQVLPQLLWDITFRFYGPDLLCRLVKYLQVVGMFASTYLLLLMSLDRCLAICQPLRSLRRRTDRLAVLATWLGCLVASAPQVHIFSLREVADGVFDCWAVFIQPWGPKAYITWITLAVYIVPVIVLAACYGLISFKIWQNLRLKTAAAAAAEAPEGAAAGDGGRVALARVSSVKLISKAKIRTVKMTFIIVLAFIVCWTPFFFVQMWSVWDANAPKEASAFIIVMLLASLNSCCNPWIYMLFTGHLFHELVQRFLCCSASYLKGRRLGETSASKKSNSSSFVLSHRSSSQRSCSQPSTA
The data set is described as follows: Displacement of radiolabeled oxytocin from human oxytocin receptor expressed in CHO cells by scintillation counting. Type of data set: cell-based. Summed up: as §1

A short description of data set [1]: Intrinsic clearance in human liver microsomes measured up to 40 mins by HPLC-MS method. Type of data set: ADME, Microsome. The procedure, abridged: (§2)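 Intrinsic clearance determined by liver microsome incubation using a previously published procedure, reported in µL/min/mg; each value is the mean of at least two experiments.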
Background: Liver microsomes are a subcellular fraction often used to study metabolism.

The nature of data set [2]: Intrinsic clearance in rat liver microsomes measured up to 40 mins by HPLC-MS method. The format is ADME, Microsome. The procedure, abridged:
as §2

Data set [3] in a line: Terminal half life in rat at 2 mg/kg, iv. Type of data set: ADME, organism-based. Details: dose 2 mg/kg, route intravenous. The following applies: in vivo, read-out: beta t1/2 (converted).
The nature of data set [4]: Volume of distribution at steady state in rat at 2 mg/kg, iv. Type of data set: ADME, organism-based. The settings on record: in vivo, read-out: Vdss. Also noted: dose 2 mg/kg, route intravenous.
A short description of data set [5]: Clearance in rat plasma at 2 mg/kg, iv. Details: dose 2 mg/kg, route intravenous. The format is ADME, organism-based.
The nature of data set [6]: Oral bioavailability in rat plasma at 10 mg/kg. The format is ADME, organism-based.
A short description of data set [7]: Ratio of AUC in brain to plasma in rat at 10 mg/kg, ip. Type of data set: ADME, organism-based. Also noted: dose 10 mg/kg, route intraperitoneal. The following applies: brain and plasma, read-out: Ratio AUC.
For the next data set, the system named is Rattus norvegicus. The data set is described as follows: Antidepressant activity in rat at 3 mg/kg, ip by forced swimming test. The format is functional, organism-based. Details: dose 3 mg/kg.

Consider one compound from ChEMBL document CHEMBL1777717, “Potent and selective oxindole-based vasopressin 1b receptor antagonists with improved pharmacokinetic properties” (Bioorg Med Chem Lett, 2011).

Molecules are shown by their SMILES. Calls of active or inactive are those of the source. No cut-off for these calls is given here.

Sequence of Vasopressin V1a receptor (P37288 whole entry): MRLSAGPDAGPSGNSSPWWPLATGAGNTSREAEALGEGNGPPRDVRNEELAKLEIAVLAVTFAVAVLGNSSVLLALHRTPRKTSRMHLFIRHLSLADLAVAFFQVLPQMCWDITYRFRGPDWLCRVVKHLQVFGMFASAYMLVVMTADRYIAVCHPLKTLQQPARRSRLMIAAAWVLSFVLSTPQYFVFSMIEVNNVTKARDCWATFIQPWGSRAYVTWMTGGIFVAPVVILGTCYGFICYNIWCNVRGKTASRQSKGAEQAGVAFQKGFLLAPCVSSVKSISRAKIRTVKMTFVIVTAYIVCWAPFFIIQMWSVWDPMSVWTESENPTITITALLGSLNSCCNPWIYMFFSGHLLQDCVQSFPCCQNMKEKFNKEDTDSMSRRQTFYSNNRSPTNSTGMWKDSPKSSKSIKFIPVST

Usually Ki stands for the equilibrium dissociation constant of an inhibitor or competing ligand from its target. The low end stands for tighter binding, the high end for weaker binding. In general, microsomal CLint refers to the capacity of the preparation to metabolise the compound, expressed as a volume cleared per time. Low values mean greater metabolic stability, high ones faster metabolism. Usually clearance stands for the rate of elimination divided by the concentration. As usually defined, the bioavailability is the share of a dose that reaches the circulation, judged against a reference dose that is usually intravenous. Low readings indicate poor availability, high ones good availability. Turning to `CNCc1ccc(OC)c([C@@]2(N3CCC[C@H]3c3ncco3)C(=O)N(S(=O)(=O)c3ccc(OC)cc3)c3ccc(Cl)cc32)c1`, the Ki was 3.9 nM at Vasopressin V1b receptor, 243 nM at Vasopressin V1a receptor, more than 1000 nM at Vasopressin V2 receptor and 135 nM on Oxytocin receptor. Also, the microsomal CLint was 64 µL/min/mg in data set [1] and 62 µL/min/mg in data set [2]. The half-life in [3] was 198 min. For the same compound, in [4], the Vd came to 13 L/kg. Also, in [5], the clearance is 50 mL/min/kg. Also, the bioavailability in data set [6] is 68%. Also, the Kp in data set [7] stood at 0.31. Also, in the data set on Rattus norvegicus, the outcome was Active.
